From article PMC11350598 (JACS Au, 2024)
Like-named read-outs stand apart in the source and are kept apart here. Marks after values point to notes of the source that are not given here.

Columns and labels:
[1] = tested on: wild-type (AF) A. ferrooxidans cells; assay type: cell-based; conditions: for binding capacity: 1 mM mixed metal solution, pH 1.8
[2] = tested on: AFMP (engineered A. ferrooxidans expressing mutant ModA/WtpA); test: Metal binding by cells in synthetic metal solutions; assay type: cell-based; conditions: for binding capacity to other oxyanion metals: Figure S6
[3] = tested on: AFWP (engineered A. ferrooxidans overexpressing wild-type ModA/WtpA); test: as above; assay type: cell-based; conditions: for binding capacity to other oxyanion metals: Figure S6; for binding capacity / fold higher binding capacity compared to wild-type cells: pH 1.8
AFMP cells = test: Metal recovery from porphyry molybdenite processing concentrate; assay type: cell-based, A. ferrooxidans; conditions: for efficiency of recovery: diluted acidic wastewater from molybdenite processing; for binding during reactions with process concentrate: data not shown
Method in brief: (§1)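 Wild-type *A. ferrooxidans* and strains engineered to (over)express wild-type (AFWP) or mutant (AFMP) ModA/WtpA oxyanion-binding protein (AFE_1498) were each reacted with diluted acidic wastewater from the washing and extraction steps of porphyry molybdenite processing. The wastewater held molybdenum and rhenium as major components, at pH 1.6. Mo and Re recovery efficiency after binding was compared with wild-type cells.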

[4] = tested on: wild-type ModA/WtpA protein (AFE_1498); test: Metal binding in vitro by purified protein; parameters: species or system A. ferrooxidans; conditions: pH 1.8, 1:1 molar ratio
Method in brief: (§2)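 Purified polyHis-tagged protein (Ni-NTA resin, then size exclusion chromatography; about 35 kDa on SDS-PAGE). It was incubated 1 h at pH 1.8 with a solution of one oxyanion: molybdate, tungstate, chromate or perrhenate. Binding efficiency was taken after the incubation. Error bars are one standard deviation, and p < 0.05 versus wild-type protein for the same metal.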

mutant ModA/WtpA protein = test: Quenching of intrinsic tryptophan fluorescence, Langmuir isotherm fit; assay type: binding, A. ferrooxidans; conditions: pH 1.8; for Kd: read-out: dissociation constant, mutant protein
Method in brief: (§3)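 Purified polyHis-tagged protein (Ni-NTA resin, then size exclusion chromatography) at a fixed amount, titrated at pH 1.8 with varying initial concentrations of molybdate, tungstate, chromate or perrhenate. Significance was p < 0.05 versus wild-type protein for the same metal.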

[5] = molecular target: wild-type ModA/WtpA protein; test: as above; assay type: binding, A. ferrooxidans; conditions: read-out: dissociation constant, pH 1.8
Method in brief: as §3

[6] = cited from earlier work
AFWP cells = test: Metal recovery from porphyry molybdenite processing concentrate; assay type: cell-based, A. ferrooxidans; conditions: pH 1.6; for efficiency of recovery: diluted acidic wastewater from molybdenite processing
Method in brief: as §1

[7] = tested on: wild-type (AF) A. ferrooxidans cells; test: as above; assay type: cell-based; conditions: for efficiency of recovery: diluted acidic wastewater from molybdenite processing, pH 1.6; for binding during reactions with process concentrate: data not shown
Method in brief: as §1

[8] = tested on: mutant (G9C/A166C) ModA/WtpA protein; test: Metal binding in vitro by purified protein; parameters: species or system A. ferrooxidans; conditions: pH 1.8, 1:1 molar ratio
Method in brief: as §2

[9] = diluted process concentrate, pH 1.6
[10] = 1 mM mixed metal solution, pH 1.8
[11] = 1 mM pure metal solution, pH 1.8

Molecule	binding efficiency (bound) [4]	Kd (mutant ModA/WtpA protein) [nM]	Kd [5] [nM]	binding capacity [2, 11] [fg/cell]	fold higher binding capacity compared to wild-type cells [2, 11] [fold]	binding efficiency (bound) [8]	binding capacity ([1]; wild-type AF) [fg/cell]	binding capacity [2, 10] [fg/cell]	binding capacity ([3]; 1 mM mixed metal solution) [fg/cell]	pKa ([6]; ref [4],[47])	binding capacity ([3]; 1 mM pure metal solution) [fg/cell]	fold higher binding capacity compared to wild-type cells ([3]; 1 mM pure metal solution) [fold]	other results
phosphate	–	–	–	–	–	–	–	–	–	–	–	–	binding capacity to other oxyanion metals ([1]; wild-type AF, Figure S6): did not show significant binding capacity; binding capacity to other oxyanion metals [2]: did not show significant binding capacity; binding capacity to other oxyanion metals [3]: did not show significant binding capacity
[O]=[Re](=[O])(=[O])[O-] [perrhenate]	1.4%	160 ± 30	1000 ± 100	1.3	5	93%	–	–	–	–	–	–	efficiency of recovery (AFMP cells; pH 1.6): 5.7 ± 0.1%*^,**; fold more recovered than wild-type and AFWP cells (AFMP cells; [9]): 3 fold; fold lower Kd (higher affinity) of mutant protein than wild-type protein (mutant ModA/WtpA protein): 6 fold; pKa ([6]; ref [47]): −1.25; efficiency of recovery (AFWP cells): 1.9 ± 0.2%*^,**; efficiency of recovery [7]: 1.7 ± 0.1%; fold higher binding capacity than wild-type AF and AFWP cells [2, 10]: 2.7 fold; fold higher binding capacity compared to AFWP cells [2, 11]: 2 fold
[Fe+2] [iron]	1.7 ± 0.3%	–	–	–	–	1.3 ± 0.5%	0.04	0.04	0.04	–	–	–	–
[As] [arsenic]	–	–	–	–	–	–	–	–	–	–	–	–	binding during reactions with process concentrate (AFMP cells): nonspecific binding; binding during reactions with process concentrate [7]: nonspecific binding
[O]=[Cr](=[O])([O-])[O-] [chromate]	nearly all	480 ± 70	500 ± 110	0.6	1.3	nearly all	0.03	0.07	0.06	6.5	0.6	1.3	–
[O]=[W](=[O])([O-])[O-] [tungstate]	nearly all	360 ± 60	490 ± 110	0.24	2	nearly all	–	0.04	0.02	6.7	0.23	2	–
O=[As][O-].[Na+] [arsenite]	–	–	–	–	–	–	–	–	–	–	–	–	binding capacity to other oxyanion metals [1]: did not show significant binding capacity; binding capacity to other oxyanion metals [2]: did not show significant binding capacity; binding capacity to other oxyanion metals [3]: did not show significant binding capacity
[O]=[Mo](=[O])([O-])[O-] [molybdate]	nearly all	150 ± 10	320 ± 30	18	1.4	nearly all	3.6	8.4	5.9	3.8	18	1.4	efficiency of recovery (AFMP cells; pH 1.6): 12 ± 1%; fold more recovered compared to wild-type AF cells (AFMP cells; [9]): 2 fold; fold lower Kd (higher affinity) of mutant protein than wild-type protein (mutant ModA/WtpA protein): 2 fold; efficiency of recovery (AFWP cells): 12 ± 1%; fold more recovered compared to wild-type AF cells (AFWP cells; diluted process concentrate): 2 fold; efficiency of recovery [7]: 6.0 ± 0.1%
[Se] [selenium]	–	–	–	–	–	–	–	–	–	–	–	–	binding during reactions with process concentrate (AFMP cells): nonspecific binding; binding during reactions with process concentrate [7]: nonspecific binding
